Assay results reported in ChEMBL document CHEMBL1154610, “Discovery and preclinical evaluation of [4-[[1-(3-fluorophenyl)methyl]-1H-indazol-5-ylamino]-5-methylpyrrolo[2,1-f][1,2,4]triazin-6-yl]carbamic acid, (3S)-3-morpholinylmethyl ester (BMS-599626), a selective and orally efficacious inhibitor of human epidermal growth factor receptor 1 and 2 kinases” (J Med Chem, 2009).

Legend:
[1] = Tmax in mouse at 120 mg/kg, po; assay type: ADME, organism-based; set-up: dose 120 mg/kg, route oral; settings: in vivo
Method in brief: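 Mouse PK, average of three animals. Solution formulation in PG/Tween80/water (40:10:50), given orally at 120 mg/kg or iv at 25 mg/kg. Tmax taken from the oral arm; Vss taken from the iv arm.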

[2] = Antitumor activity against human GEO cells xenografted in athymic mouse at 120 mg/kg, po qd for 14 days; assay type: functional; settings: 336 h, read-out: TGI
Method in brief: (§1)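 Xenograft-bearing mice dosed orally once daily in propylene glycol/Tween80/water (40:10:50). TGI taken as percent tumor growth inhibition during treatment; significance from mean tumor weight at end of treatment; body weight loss and morbidity monitored.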

[3] = Metabolic stability in mouse liver microsomes assessed per mg of protein at 10 uM after 10 mins; assay type: ADME, Microsome
Method in brief: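 Mouse liver microsomes incubated with compound at 10 µM for 10 min; metabolic rate expressed as nmol/min/mg protein.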

[4] = AUC (0 to 24 hrs) in dog at 25 mg/kg, po; assay type: ADME, organism-based, Canis lupus familiaris; set-up: time < 24 hr, dose 25 mg/kg, route oral; settings: plasma
[5] = Tmax in rat at 10 mg/kg, po; assay type: ADME, organism-based; set-up: dose 10 mg/kg, route oral; settings: in vivo
Method in brief: (§2)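 Rat PK, average of three animals. Solution formulation in PEG400/Tween80/water (50:0.1:50), given orally at 10 mg/kg or iv at 2.5 mg/kg. Tmax comes from oral dosing; Vss comes from iv dosing.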

[6] = target: T1, Cytochrome P450 1A2 (Homo sapiens, UniProt P05177); test: Inhibition of human CYP1A2; assay type: ADME
T1 sequence (P05177 whole entry): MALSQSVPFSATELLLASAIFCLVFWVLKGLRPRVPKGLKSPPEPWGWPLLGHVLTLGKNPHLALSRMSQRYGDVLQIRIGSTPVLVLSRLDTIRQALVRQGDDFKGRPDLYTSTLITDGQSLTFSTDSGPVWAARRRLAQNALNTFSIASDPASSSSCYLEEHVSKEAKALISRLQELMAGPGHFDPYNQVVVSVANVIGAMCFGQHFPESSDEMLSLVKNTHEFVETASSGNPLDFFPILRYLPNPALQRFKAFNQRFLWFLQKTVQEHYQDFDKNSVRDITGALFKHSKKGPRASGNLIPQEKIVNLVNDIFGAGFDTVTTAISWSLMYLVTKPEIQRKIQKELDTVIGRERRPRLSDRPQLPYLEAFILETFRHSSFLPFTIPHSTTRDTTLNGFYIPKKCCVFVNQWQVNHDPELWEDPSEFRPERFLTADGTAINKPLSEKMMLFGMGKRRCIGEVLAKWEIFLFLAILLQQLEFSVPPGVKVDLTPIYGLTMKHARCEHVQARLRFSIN

[7] = tested on: A2780; test: Antiproliferative activity against human A2780 cells after 72 hrs by MTT assay; assay type: functional, cell-based; settings: A2780, 72 h
Method in brief: (§3)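 Cell proliferation IC50 reported as the mean of three independent determinations. BT474 is a breast line (HER2+++/HER1+); A2780 serves as a HER-independent control.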

[8] = Half life in mouse plasma at 120 mg/kg, po; assay type: ADME, organism-based; set-up: dose 120 mg/kg, route oral
[9] = Half life in rat plasma at 10 mg/kg, po; assay type: ADME, organism-based; set-up: dose 10 mg/kg, route oral
[10] = Protein binding in dog plasma at 10 uM by equilibrium dialysis; assay type: ADME, cell-free, Canis lupus familiaris; settings: read-out: PPB (converted)
[11] = tested on: L2987; test: Antitumor activity against human L2987 cells xenografted in athymic mouse at 60 mg/kg, po qd for 14 days; assay type: functional; settings: L2987, 336 h, read-out: TGI; method in brief: as §1
[12] = Cmax in cynomolgus monkey at 5 mg/kg, po; assay type: ADME, organism-based, Macaca fascicularis; set-up: dose 5 mg/kg, route oral; settings: in vivo
[13] = target: Cytochrome P450 2D6 (Homo sapiens, UniProt P10635); test: Inhibition of human CYP2D6; assay type: ADME
[14] = Antitumor activity against human GEO cells xenografted in athymic mouse at 60 mg/kg, po qd for 14 days; assay type: functional; settings: 336 h, read-out: TGI; method in brief: as §1
[15] = Cmax in dog at 25 mg/kg, po; assay type: ADME, organism-based, Canis lupus familiaris; set-up: dose 25 mg/kg, route oral; settings: in vivo
[16] = tested on: BT-474; test: Antiproliferative activity against human BT474 cells after 72 hrs by MTT assay; assay type: functional, cell-based; settings: BT-474, 72 h; method in brief: as §3
[17] = Mean residence time in rat at 2.5 mg/kg, iv; assay type: ADME, organism-based; set-up: dose 2.5 mg/kg, route intravenous; settings: in vivo
[18] = Volume of distribution at steady state in rat at 2.5 mg/kg, iv; assay type: ADME, organism-based; set-up: dose 2.5 mg/kg, route intravenous; settings: in vivo, read-out: Vdss; method in brief: as §2
[19] = Cmax in mouse at 120 mg/kg, po; assay type: ADME, organism-based; set-up: dose 120 mg/kg, route oral; settings: in vivo
[20] = tested on: NCI-N87; test: Antitumor activity against human NCI-N87 cells xenografted in athymic mouse at 180 mg/kg, po qd for 21 days; assay type: functional; settings: NCI-N87, 504 h, read-out: TGI; method in brief: as §1
[21] = tested on: Mus musculus; test: Plasma concentration in BALB/c mouse at 50 mg/kg, po; assay type: ADME, organism-based; set-up: dose 50 mg/kg, route oral; settings: in vivo
Method in brief: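 Compound given orally at 50 mg/kg as a solution in PEG400/Tween80/water (40:10:50) to three Balb/C mice. Plasma sampled over 4 h after dosing; AUC(0-4h), Cmax and 4 h concentration reported.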

[22] = Volume of distribution at steady state in cynomolgus monkey at 5 mg/kg, iv; assay type: ADME, organism-based, Macaca fascicularis; set-up: dose 5 mg/kg, route intravenous; settings: in vivo, read-out: Vdss
Method in brief: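 Monkey PK, mean of two animals. Compound given as a solution in PEG400/Tween80/water (50:0.1:50), 5 mg/kg both orally and iv. Tmax from the oral route; steady-state volume of distribution from the iv route.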

[23] = Effect on action potential parameters in rabbit purkinje fiber up to 30 uM; assay type: ADME, tissue-based, Oryctolagus cuniculus
[24] = target: Epidermal growth factor receptor (Homo sapiens, UniProt P00533); test: Inhibition of human recombinant HER1 expressed in Sf9 cells by liquid scintillation counting
Chain of Epidermal growth factor receptor (P00533 whole entry): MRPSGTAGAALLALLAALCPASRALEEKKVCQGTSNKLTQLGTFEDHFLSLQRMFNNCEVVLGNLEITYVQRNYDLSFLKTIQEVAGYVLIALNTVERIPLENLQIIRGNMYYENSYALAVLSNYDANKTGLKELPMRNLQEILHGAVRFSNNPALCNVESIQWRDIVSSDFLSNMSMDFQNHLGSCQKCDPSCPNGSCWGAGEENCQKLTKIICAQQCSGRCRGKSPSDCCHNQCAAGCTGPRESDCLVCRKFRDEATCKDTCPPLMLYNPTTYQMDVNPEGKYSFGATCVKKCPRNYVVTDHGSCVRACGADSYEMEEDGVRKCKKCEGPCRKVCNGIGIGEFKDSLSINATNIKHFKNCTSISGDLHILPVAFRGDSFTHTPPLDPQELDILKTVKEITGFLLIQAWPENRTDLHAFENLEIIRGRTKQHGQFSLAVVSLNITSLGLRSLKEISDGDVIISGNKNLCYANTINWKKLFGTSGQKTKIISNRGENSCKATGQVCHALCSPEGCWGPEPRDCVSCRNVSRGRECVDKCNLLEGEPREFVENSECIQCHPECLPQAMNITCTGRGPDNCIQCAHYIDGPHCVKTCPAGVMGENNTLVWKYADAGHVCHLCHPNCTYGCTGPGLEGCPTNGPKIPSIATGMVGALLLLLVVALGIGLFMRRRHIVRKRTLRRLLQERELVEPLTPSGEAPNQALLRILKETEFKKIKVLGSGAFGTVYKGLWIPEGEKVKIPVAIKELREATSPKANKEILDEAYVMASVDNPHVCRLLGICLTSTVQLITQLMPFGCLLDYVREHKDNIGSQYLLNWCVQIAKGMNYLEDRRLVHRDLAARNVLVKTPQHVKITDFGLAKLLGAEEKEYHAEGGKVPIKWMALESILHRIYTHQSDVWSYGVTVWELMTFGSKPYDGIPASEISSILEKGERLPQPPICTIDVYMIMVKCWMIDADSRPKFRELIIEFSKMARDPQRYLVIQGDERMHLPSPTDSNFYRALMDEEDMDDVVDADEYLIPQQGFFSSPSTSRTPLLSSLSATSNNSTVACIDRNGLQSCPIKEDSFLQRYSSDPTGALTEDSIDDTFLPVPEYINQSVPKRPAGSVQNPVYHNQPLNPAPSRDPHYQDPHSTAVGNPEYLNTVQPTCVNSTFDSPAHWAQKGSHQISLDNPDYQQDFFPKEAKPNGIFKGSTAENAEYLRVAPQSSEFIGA

Chain of Cytochrome P450 2D6 (P10635 whole entry): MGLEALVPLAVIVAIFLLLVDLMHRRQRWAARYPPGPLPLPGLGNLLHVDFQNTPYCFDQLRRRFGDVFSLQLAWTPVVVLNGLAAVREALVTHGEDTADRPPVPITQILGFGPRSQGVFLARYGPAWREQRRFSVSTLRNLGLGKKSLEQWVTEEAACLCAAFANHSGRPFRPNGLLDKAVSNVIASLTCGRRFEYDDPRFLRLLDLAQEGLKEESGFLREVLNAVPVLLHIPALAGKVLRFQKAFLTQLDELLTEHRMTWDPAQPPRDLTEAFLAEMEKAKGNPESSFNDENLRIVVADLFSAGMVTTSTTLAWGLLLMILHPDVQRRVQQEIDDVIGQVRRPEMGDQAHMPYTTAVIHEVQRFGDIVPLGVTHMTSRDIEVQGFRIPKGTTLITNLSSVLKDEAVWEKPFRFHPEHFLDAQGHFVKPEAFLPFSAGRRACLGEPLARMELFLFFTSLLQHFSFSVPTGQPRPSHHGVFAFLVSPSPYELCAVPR

What does the source list for `Cc1c(NC(=O)OC[C@@H]2COCCN2)cn2ncnc(Nc3ccc4c(cnn4Cc4cccc(F)c4)c3)c12` [AC-480]?
Tmax [1]: 1 h; inhibition in vivo at 120 mg/kg [2]: 95%; Stability [3]: 0.02 nmol/min; AUC(0-t) at 24 h [4]: 14 µM·h; Tmax [5]: 0.7 h; IC50 [6]: > 40000 nM; IC50 [7]: > 10000 nM; half-life [8]: 2.7 h; half-life [9]: 2.8 h; fraction unbound at 10 µM [10]: 0.029; inhibition in vivo at 60 mg/kg [11]: 58%; Cmax [12]: 500 nM; IC50 [13]: > 40000 nM; inhibition in vivo at 60 mg/kg [14]: 39%; Cmax [15]: 1200 nM; IC50 [16]: 310 nM; MRT [17]: 2.8 h; Vd [18]: 5.7 L/kg; Cmax [19]: 18000 nM; inhibition in vivo at 180 mg/kg [20]: 71%; concentration [21]: 4100 nM; Vd [22]: 4 L/kg; Activity [23]: Non-toxic; IC50 [24]: 32 nM
